Bioassay records: PubChem BioAssay, several laboratories
UCH37 inh – inhibitors of human deubiquitinating enzyme UCH37; Q9Y5K5; purified proteasome/UCH37, Ub-AMC cleavage fluorescence; inhibition, % (test concentration not listed); 330,000 tested, 0.33% active; AID 588478;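 active means mean inhibition over replicate wells above about 20%, limit read from the data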;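 further: 0% = compound-free wells with enzyme and 100% = wells lacking proteasome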
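system = Proteasome-associated human UCH37 deubiquitinase | amount = 0.15 nM proteasome as dispensed | medium = pH 7.4 Tris-HCl (50 mM) with ovalbumin, ATP-MgCl2, DTT | incubation = 30 min preincubation with enzyme, 25 min cleavage at room temperature | detection = AMC fluorescence 355/460 nm | read-out basis = percent inhibition | controls = no-proteasome and no-compound wells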
NALP3 yeast inh – inhibitors of NALP3 inflammasome in yeast; AID 2825; 330,000 tested, 0.39% active; Yeast reconstituted NLRP3/ASC/caspase-1, beta-gal luminescence, 24 h; inhibition, % at 10 µM;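 active means inhibition of 50% or more; inactive means inhibition below 50%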;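 further: plate controls were induced DMSO wells for no effect and uninduced yeast grown without galactose for full effect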
Calb FLC – C. albicans growth modulation with fluconazole. AID 1979. growth inhibition, % (concentration not given with the values). 300,000 tested, 0.57% active. C. albicans CaCi-2 + fluconazole, Alamar Blue growth, 48 h;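 active means growth inhibition above about 58% in most replicates, limit read from the data, passing the limit was not always enough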;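 further: all wells also contain fluconazole at 8 µg/ml as a sub-toxic cotreatment; 0% = median of DMSO wells and 100% = median of geldanamycin control wells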
ATG4B inhibitor – ATG4B (human) cysteine protease inhibition | ATG4B cleavage of LC3-PLA2, NBD-HPC fluorescence, 1 h | inhibition, % at 8.33 µM | 340,000 tested, 0.51% active; in the data active means inhibition above about 40%
Target sequence (Q9Y4P1 whole entry, looked up): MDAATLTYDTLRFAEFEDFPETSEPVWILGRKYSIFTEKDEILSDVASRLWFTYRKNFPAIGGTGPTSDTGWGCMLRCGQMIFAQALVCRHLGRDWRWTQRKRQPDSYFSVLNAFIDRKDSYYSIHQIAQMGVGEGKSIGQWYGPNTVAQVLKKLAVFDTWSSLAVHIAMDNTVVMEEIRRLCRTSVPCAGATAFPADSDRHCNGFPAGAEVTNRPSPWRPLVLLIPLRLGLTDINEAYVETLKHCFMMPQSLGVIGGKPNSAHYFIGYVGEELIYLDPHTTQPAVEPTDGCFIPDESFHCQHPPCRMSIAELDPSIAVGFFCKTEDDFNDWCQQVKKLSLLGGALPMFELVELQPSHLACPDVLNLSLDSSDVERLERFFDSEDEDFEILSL
ALR H2O2 inh – human ALR oxidase inhibition via reduced H2O2. purified ALR, DTT oxidation, H2O2 HRP-luminol luminescence. inhibition, % (concentration not given with the values). 290,000 tested, 3.8% active. AID 485317;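 active means mean replicate inhibition above about 79%, with every replicate also reaching it, limit read from the data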
NALP1 yeast inh – inhibitors of NALP1 inflammasome in yeast. 280,000 tested, 0.61% active. S. cerevisiae NALP1/ASC/caspase-1 growth, X-gal OD620, 72 h. inhibition, % at 10 µM; in the data active means inhibition mostly above about 24%, no sharp cut-off; inactive means mostly below about 32%
NALP3 confirm – confirmation of NALP3 inhibitors in yeast; AID 435006; 1,300 tested, 81% active; inhibition, % at 10 µM; shares compounds with NALP3 yeast inh; yeast expressing human NALP3, luminescence; in the data active means inhibition above about 48%
Casp1-ASC yeast – caspase-1-ASC yeast counter-screen hit | inhibition, % at 10 µM | 1,000 tested, 66% active | shares compounds with NALP3 yeast inh | yeast expressing Caspase-1-ASC, luminescence counter screen
NALP3 yeast rt – yeast NALP3 inhibition, confirmed on retest | AID 488794 | 1,000 tested, 53% active | inhibition, % at 10 µM | shares compounds with NALP3 yeast inh | yeast expressing human NALP3, luminescence read-out
Active calls of the source: *; ? = inconclusive; . = no result given. Only some compounds are listed: those with a hit (about 4.8% of all), similar ones and a draw of the others. Unless noted, no stated cut-off is given here; in the data, active means inhibition above about 50%; inactive means the rest.

SMILES | UCH37 inh | NALP3 yeast inh | Calb FLC | ATG4B inhibitor | ALR H2O2 inh | NALP1 yeast inh | NALP3 confirm | Casp1-ASC yeast | NALP3 yeast rt
COc1ccc2occ(C(=O)c3ccc(N)cc3)c2c1 | -1.3 | 56.5* | -8.6 | -2.6 | 58.0 | 22.9 | 68.5* | 48.8 | 44.9
Cc1noc(C)c1C(=O)Nc1nc2ccc(Cl)cc2s1 | 3.6 | 57.9* | 15.3 | 1.0 | -8.1 | 7.8 | 71.8* | 70.8* | 57.9*
O=C(N/N=C/c1cccs1)c1ccc2ccccc2c1 | . | 66.3* | -6.7 | 4.1 | 36.3 | 7.6 | 81.3* | 67.5* | 66.3*
COc1ccc(-c2nc3ccccc3s2)cc1NC(C)=O | -221.5 | 51.3* | 41.3 | -8.2 | -8.4 | 20.9 | 44.5 | 25.0 | 32.6
COc1ccc2nc(-c3cccc(N)c3)[nH]c2c1 | -200.6 | -2.1 | -2.1 | 0.0 | . | 6.5 | . | . | .
CC(/C=N\NC(=O)Cn1cncn1)=C/c1ccc(C(C)C)cc1 | . | 8.1 | 17.1 | -15.8 | 0.9 | 32.0 | . | . | .
COc1cc(C(=O)NCC(=O)NN=C/C(C)=C\c2ccccc2)cc(OC)c1OC | 2.7 | . | . | . | . | . | . | . | .
Cc1ccc(NC(=O)CN2CCN(CCN=CC3=C(O)CC(C)(C)CC3=O)CC2)cc1 | -0.4 | 55.0* | -1.0 | -1.4 | -1.6 | 32.4 | 58.5* | 35.6 | 45.7
Cc1ccc(SCCNC(=S)Nc2cc(C)cc(C)c2)cc1 | 6.7 | 54.9* | 1.4 | 20.8 | . | 15.2 | 61.1* | 50.4* | 37.5
CCOc1nc(S(=O)(=O)c2ccc(C)cc2)c(Cl)s1 | 2.5 | -106.5 | -4.9 | -2.5 | -8.1 | -18.7 | -12.2 | . | .
COc1ccccc1/C=C/C=Nn1c(COc2ccccc2)n[nH]c1=S | -0.5 | . | . | . | . | . | . | . | .
O=C(Nc1ccc(Cl)cn1)c1ccc([N+](=O)[O-])o1 | -0.1 | . | 8.3 | -4.1 | . | -3.8 | . | . | .
COc1ccccc1C(=O)Nc1nnc(-c2ccc(F)cc2)o1 | 2.2 | 23.7 | 21.8 | -9.3 | -0.3 | 6.6 | . | . | .
O=C1NC(=Nc2ccccc2)S/C1=C\c1cccs1 | 3.7 | 56.1* | -0.6 | 1.6 | 3.2 | . | 29.9 | . | .
O=C1/C(=C\c2ccco2)SC(=S)N1c1ccc(O)cc1 | 1.3 | 81.2* | 28.6 | 1.5 | ? | 75.6* | 60.9* | 26.5 | 31.6
Cc1ccc(CON=Cc2c(O)cc(C)oc2=O)cc1 | -1.0 | . | . | . | . | . | . | . | .
O=c1cc(CSc2ccc(Cl)cc2)nc(-c2ccccn2)[nH]1 | . | 64.1* | 111.7* | -5.3 | -10.7 | 27.2 | 83.6* | 97.3* | 91.5*
CCCc1ccc(-c2cc(NC(=O)CSc3n[nH]c(N)n3)n(-c3ccccc3)n2)cc1 | 0.8 | -7.6 | 11.6 | -6.5 | 5.1 | -13.6 | . | . | .
CC(=NNC(=S)NCCc1ccccc1)c1ccc(C)cc1 | 0.2 | . | . | . | . | . | . | . | .
CN1/C(=C/C(=O)c2cccs2)Sc2ccccc21 | -22.0 | 78.2* | 83.7* | . | 11.8 | -1.5 | 81.5* | 96.7* | 93.5*
COC(=O)c1ccccc1Oc1ccc(NC(=O)c2ccco2)cc1 | 2.0 | 51.0* | -4.1 | 7.6 | -1.1 | 11.5 | 68.4* | 48.9 | 34.9
CCN(CC)C(=O)C1CCCN(c2ccc([N+](=O)[O-])cc2C=NNC(=O)c2cccc(O)c2)C1 (configuration not stated) | 0.6 | . | . | . | . | . | . | . | .
Cc1ccc(-c2cc(C(=O)NN=Cc3cnn(C)c3C)c3ccccc3n2)cc1C | -16.6 | . | . | . | . | . | . | . | .
CCc1ccc(NC(=O)Nc2cccs2)cc1 | 1.0 | 30.8 | 1.3 | 1.0 | 2.6 | 9.5 | . | . | .
CCN1CCN(C(=O)CS(=O)(=O)Cc2nc(-c3ccccc3C)oc2C)CC1 | -0.8 | 6.2 | 2.3 | -8.7 | -15.5 | 22.5 | . | . | .
CC1CC(=NNC(=O)c2cccs2)CC(C)(C)C1 (configuration not stated) | -2.2 | . | . | . | . | . | . | . | .
CC(=O)N(/N=C1\Sc2ccccc2C1=O)c1ccccc1C | . | 53.9* | -0.5 | -5.4 | . | -6.4 | 48.0* | 15.9 | 42.3
CCOc1ccc(CNC(=S)N/N=C\c2ccc([N+](=O)[O-])cc2)cc1 | . | 32.3 | -0.3 | -7.3 | 98.6* | . | . | . | .
